Data from ChEMBL document CHEMBL1158435, “Identification of a novel inhibitor of JAK2 tyrosine kinase by structure-based virtual screening” (Bioorg Med Chem Lett, 2009).
Calls of active or inactive are those of the source. No cut-off for these calls is given here.

How the values were obtained:
[1] = biological target: Proto-oncogene tyrosine-protein kinase Src (Homo sapiens) (UniProt P12931); assay: Inhibition of recombinant pp60c-Src autophosphorylation at 25 uM by Western blotting
Summary of the method: (§1)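 Cell-free c-Src kinase assay, with compound tested at 25 μM.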

[2] = system: HEL; assay: Growth inhibition of HEL cells harboring Val617Phe mutation in JAK2 at 25 uM after 72 hrs by trypan blue exclusion assay; assay type: functional; settings: Homo sapiens, read-out: GI
Summary of the method: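 Screening assay of HEL growth inhibition. HEL cells carry JAK2-Val617Phe on both alleles. Each compound was tested at a single final concentration of 25 μM.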

[3] = Inhibition of pathological growth of human hematopoietic progenitor cells isolated from polycythemia vera patient assessed as erythroid colony formation at 2.5 uM after 14 days in absence of erythropoietin; assay type: functional; settings: 336 h, read-out: GI
[4] = system: CMK; assay: Growth inhibition of human CMK cells harboring Ala572Val mutation in JAK3 assessed as reduction in cell number at 0.001 to 10 uM after 48 hrs using trypan blue staining by hemocytometry; assay type: functional, cell-based
Summary of the method: (§2)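 Four lines were compared: HEL (JAK2-Val617Phe on both alleles), CMK (JAK3-Ala572Val), Raji (c-Myc/heavy-chain locus translocation) and BSC-40 (green monkey kidney epithelial, SV-40 large T immortalized). Cells were exposed to compound over 10−9 to 10−4 M, and the read-out was cell number.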

[5] = biological target: Non-receptor tyrosine-protein kinase TYK2 (Homo sapiens) (UniProt P29597); assay: Inhibition of TYK2 autophosphorylation transfected in mouse embryonic fibroblasts at 25 uM by Western blotting
Summary of the method: (§3)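 TYK2 autophosphorylation was measured within intact cells, with compound present at 25 μM.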

[6] = system: Tyrosine-protein kinase JAK2 (Homo sapiens), O60674 [V617F]; assay: Inhibition of recombinant JAK2-Val617Phe kinase activity at 25 uM after 30 mins by luminometry
Summary of the method: (§4)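 Cell-free kinase assay. Recombinant JAK2-Val617Phe protein (JH1+JH2) was incubated with increasing inhibitor concentrations. After the kinetic reactions, relative kinase inhibition was determined from the residual ATP level in each reaction.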

[7] = system: CMK; assay: Growth inhibition of human CMK cells harboring Ala572Val mutation in JAK3 assessed as reduction in cell number at 100 uM after 48 hrs using trypan blue staining by hemocytometry; assay type: functional, cell-based; summary of the method: as §2
[8] = biological target: Tyrosine-protein kinase JAK2 (Homo sapiens, UniProt O60674, V617F); assay: (§5) Inhibition of recombinant JAK2-Val617Phe kinase activity after 30 mins by luminometry; summary of the method: as §4
[9] = system: Tyrosine-protein kinase JAK2 (Homo sapiens), O60674 [V617F]; assay: as §5; summary of the method: as §4
[10] = biological target: Non-receptor tyrosine-protein kinase TYK2 (Homo sapiens) (UniProt P29597); assay: Inhibition of TYK2 transfected in mouse embryonic fibroblasts at 25 uM by Western blotting; summary of the method: as §3
[11] = system: HEL; assay: Growth inhibition of HEL cells harboring Val617Phe mutation in JAK2 assessed as reduction in cell number at 100 uM after 48 hrs using trypan blue staining by hemocytometry; assay type: functional, cell-based; settings: Homo sapiens; summary of the method: as §2
[12] = system: BSC-40; assay: Growth inhibition of african green monkey BSC40 cells immortalized with SV40 large T antigen assessed as reduction in cell number at 100 uM after 48 hrs using trypan blue staining by hemocytometry; assay type: functional, cell-based; settings: Chlorocebus aethiops; summary of the method: as §2
[13] = system: Raji; assay: Growth inhibition of human Raji cells possessing […] between c-Myc gene on chromosome 8 and heavy chain locus on chromosome 14 assessed as reduction in cell number at 100 uM after 48 hrs using trypan blue staining by hemocytometry; assay type: functional, cell-based; summary of the method: as §2
[14] = Inhibition of pathological growth of human hematopoietic progenitor cells isolated from polycythemia vera patient assessed as erythroid colony formation at 2.5 uM after 14 days in absence of erythropoietin; settings: 336 h, read-out: GI
[15] = system: HEL; assay: Reduction in phospho-JAK2 [pYpY1007/1008] level in HEL cells after 48 hrs by […]; assay type: functional, cell-based; settings: Homo sapiens
Summary of the method: (§6)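 HEL cells were treated across varying compound concentrations and exposure times. Phospho-JAK2 protein levels were then measured in the cells.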

[16] = biological target: Proto-oncogene tyrosine-protein kinase Src (Homo sapiens) (UniProt P12931); assay: Inhibition of recombinant pp60c-Src at 25 uM by Western blotting; summary of the method: as §1
[17] = system: HEL; assay: Growth inhibition of HEL cells harboring Val617Phe mutation in JAK2 assessed as reduction in cell number at 0.001 to 10 uM after 48 hrs using trypan blue staining by hemocytometry; assay type: functional, cell-based; settings: Homo sapiens; summary of the method: as §2
[18] = system: HEL; assay: Reduction in phospho-JAK2 [pYpY1007/1008] level in HEL cells at 25 uM by […]; assay type: functional, cell-based; settings: Homo sapiens, TDE = time-dependent effect; summary of the method: as §6
[19] = system: BSC-40; assay: Growth inhibition of african green monkey BSC40 cells immortalized with SV40 large T antigen assessed as reduction in cell number at 0.001 to 10 uM after 48 hrs using trypan blue staining by hemocytometry; assay type: functional, cell-based; settings: Chlorocebus aethiops; summary of the method: as §2
[20] = system: Raji; assay: Growth inhibition of human Raji cells possessing […] between c-Myc gene on chromosome 8 and heavy chain locus on chromosome 14 assessed as reduction in cell number at 0.001 to 10 uM after 48 hrs using trypan blue staining by hemocytometry; assay type: functional, cell-based; summary of the method: as §2

Chain of Proto-oncogene tyrosine-protein kinase Src (Homo sapiens) (P12931 2-536 limits assumed): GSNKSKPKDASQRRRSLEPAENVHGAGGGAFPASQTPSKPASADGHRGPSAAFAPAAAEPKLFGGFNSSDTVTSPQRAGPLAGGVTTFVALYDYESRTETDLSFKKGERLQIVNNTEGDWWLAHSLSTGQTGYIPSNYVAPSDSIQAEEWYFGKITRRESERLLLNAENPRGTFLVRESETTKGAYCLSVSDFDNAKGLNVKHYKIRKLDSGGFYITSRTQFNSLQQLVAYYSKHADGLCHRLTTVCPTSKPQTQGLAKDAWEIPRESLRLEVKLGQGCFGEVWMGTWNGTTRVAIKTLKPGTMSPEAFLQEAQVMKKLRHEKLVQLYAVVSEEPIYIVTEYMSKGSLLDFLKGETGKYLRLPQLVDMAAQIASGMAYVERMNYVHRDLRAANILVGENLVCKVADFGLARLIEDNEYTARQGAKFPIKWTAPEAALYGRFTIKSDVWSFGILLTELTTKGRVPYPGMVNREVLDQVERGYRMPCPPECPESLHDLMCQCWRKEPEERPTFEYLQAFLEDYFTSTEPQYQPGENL
Chain of Non-receptor tyrosine-protein kinase TYK2 (Homo sapiens) (P29597 whole entry): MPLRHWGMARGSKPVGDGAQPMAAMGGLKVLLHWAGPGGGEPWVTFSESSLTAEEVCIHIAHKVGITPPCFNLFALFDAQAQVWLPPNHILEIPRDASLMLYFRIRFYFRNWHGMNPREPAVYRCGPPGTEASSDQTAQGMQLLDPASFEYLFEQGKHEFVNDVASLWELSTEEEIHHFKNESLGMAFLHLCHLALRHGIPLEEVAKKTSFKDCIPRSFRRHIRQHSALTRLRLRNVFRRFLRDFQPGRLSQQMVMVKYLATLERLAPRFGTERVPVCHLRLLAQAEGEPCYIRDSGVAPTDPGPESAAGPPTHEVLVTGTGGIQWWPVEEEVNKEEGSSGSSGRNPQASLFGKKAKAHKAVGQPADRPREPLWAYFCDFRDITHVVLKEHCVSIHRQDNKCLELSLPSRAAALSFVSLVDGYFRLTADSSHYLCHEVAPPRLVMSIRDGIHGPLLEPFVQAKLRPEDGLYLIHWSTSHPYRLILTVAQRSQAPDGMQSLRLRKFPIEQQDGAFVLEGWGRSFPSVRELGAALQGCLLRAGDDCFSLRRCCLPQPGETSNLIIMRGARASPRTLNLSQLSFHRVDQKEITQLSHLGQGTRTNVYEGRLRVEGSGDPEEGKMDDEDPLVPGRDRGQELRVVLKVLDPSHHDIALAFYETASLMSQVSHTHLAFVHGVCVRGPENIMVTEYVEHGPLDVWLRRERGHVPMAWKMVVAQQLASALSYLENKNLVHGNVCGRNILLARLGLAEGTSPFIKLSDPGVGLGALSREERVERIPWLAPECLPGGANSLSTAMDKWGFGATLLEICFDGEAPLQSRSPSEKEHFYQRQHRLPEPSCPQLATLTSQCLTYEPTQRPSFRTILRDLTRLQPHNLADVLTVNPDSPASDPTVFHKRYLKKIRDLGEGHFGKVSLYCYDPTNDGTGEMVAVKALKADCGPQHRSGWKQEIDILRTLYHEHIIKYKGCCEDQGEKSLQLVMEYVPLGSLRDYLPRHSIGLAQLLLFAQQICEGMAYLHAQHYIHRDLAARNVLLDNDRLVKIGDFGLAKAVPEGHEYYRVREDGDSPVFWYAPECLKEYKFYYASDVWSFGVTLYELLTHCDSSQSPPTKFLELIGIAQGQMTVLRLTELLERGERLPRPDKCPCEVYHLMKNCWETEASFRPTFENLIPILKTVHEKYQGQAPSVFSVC
Chain of Tyrosine-protein kinase JAK2 (Homo sapiens), O60674 [V617F] (O60674 whole entry V617F): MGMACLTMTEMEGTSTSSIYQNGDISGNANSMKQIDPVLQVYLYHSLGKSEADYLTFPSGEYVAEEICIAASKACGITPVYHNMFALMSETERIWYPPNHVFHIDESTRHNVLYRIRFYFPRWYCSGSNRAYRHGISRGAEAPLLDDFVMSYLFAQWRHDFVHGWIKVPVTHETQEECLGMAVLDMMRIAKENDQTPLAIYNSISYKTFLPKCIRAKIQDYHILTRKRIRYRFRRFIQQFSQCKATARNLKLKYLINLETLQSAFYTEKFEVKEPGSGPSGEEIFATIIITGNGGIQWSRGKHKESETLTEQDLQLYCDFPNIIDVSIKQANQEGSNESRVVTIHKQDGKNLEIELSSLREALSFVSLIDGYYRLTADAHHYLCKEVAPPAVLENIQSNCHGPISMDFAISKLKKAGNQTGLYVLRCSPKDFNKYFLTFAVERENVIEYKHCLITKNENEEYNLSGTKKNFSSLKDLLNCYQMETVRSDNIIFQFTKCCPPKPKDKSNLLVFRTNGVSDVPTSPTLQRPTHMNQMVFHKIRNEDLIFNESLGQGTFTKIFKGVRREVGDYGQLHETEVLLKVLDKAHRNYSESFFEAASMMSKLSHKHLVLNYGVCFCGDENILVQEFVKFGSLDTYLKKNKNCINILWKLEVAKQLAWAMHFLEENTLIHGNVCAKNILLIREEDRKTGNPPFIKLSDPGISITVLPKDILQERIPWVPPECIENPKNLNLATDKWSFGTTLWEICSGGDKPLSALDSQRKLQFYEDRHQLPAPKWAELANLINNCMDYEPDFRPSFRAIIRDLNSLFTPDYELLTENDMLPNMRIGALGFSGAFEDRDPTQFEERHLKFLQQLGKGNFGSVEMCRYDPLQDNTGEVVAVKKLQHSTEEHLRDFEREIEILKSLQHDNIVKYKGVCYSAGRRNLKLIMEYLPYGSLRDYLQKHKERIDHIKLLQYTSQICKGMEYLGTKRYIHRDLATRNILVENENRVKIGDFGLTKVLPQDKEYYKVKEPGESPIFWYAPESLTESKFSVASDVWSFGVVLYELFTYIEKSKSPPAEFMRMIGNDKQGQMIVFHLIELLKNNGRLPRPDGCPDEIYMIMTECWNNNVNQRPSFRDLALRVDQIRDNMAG
Chain of Tyrosine-protein kinase JAK2 (O60674 whole entry V617F): as above

Row | SMILES | inhibition of growth at 25 µM [2] | further results
1 | CC(C)(C)n1nc(-c2ccc(Cl)cc2)c2c(N)ncnc21 | – | inhibition [1]: Active
2 | C/C(CC(=O)c1ccccc1)=N/CCCC/N=C(/C)CC(=O)c1ccccc1 | 19% | –
3 | O=C(CN1C=C(/C=N/O)C=CC1)C1CCC(C2CCC(C(=O)CN3CCCC(/C=N/O)C3)CC2)CC1 (stereo unspecified) | 8% | –
4 | CC(CCc1ccccn1)(CCc1ccccn1)C(=O)c1ccccc1 | – | inhibition [1]: inactive
5 | O=P(O)(c1ccc(Cl)cc1)c1ccc(Cl)cc1 | 13% | –
6 | O=C(/C=C(\C=C\c1ccccc1)c1ccccc1)CC(=O)c1ccccc1 | 11% | –
7 | NC(CSSCC(N)C(=O)c1ccccc1)C(=O)c1ccccc1 (stereo unspecified) | 30% | –
8 | CCc1c(C#N)c(N)c2c(N)c(C(=O)c3ccccc3)sc2c1C | 30% | –
9 | O=C(CC(=O)c1ccccc1)CC(O)(/C=C/c1ccccc1)c1ccccc1 (stereo unspecified) | 15% | –
10 | CCCCCCCCNC(C(=O)c1ccc(Cl)cc1)c1ccc(Cl)cc1 (stereo unspecified) | 7% | –
11 | COc1ccc(-c2n[nH]c(=S)c(-c3ccccc3)c2-c2ccccc2)cc1 | 44% | –
12 | C/C(CC(=O)c1ccccc1)=N/CCCCC/N=C(\C)CC(=O)c1ccccc1 | 31% | –
13 | Cc1c(O)c2ccccc2c2c1sc(NCCCN(CCO)CCO)[n+]2C | 41% | –
14 | COc1ccc2nc(NC(=O)Nc3ccc(C)c(NC(=O)Nc4nc5ccc(OC)cc5s4)c3)sc2c1 | 57% | –
15 | CCc1[nH]nc(-c2ccc(OC)cc2)c1-c1ccccc1O | 40% | –
16 | O=[N+]([O-])c1cc(/C=N/NS(=O)(=O)c2cc(Cl)c(Cl)cc2Cl)ccc1Cl | 27% | –
17 | CC/C(=C(/CC)c1ccc(O)c(CN(CC)CC)c1)c1ccc(O)c(CN(CC)CC)c1 | > 99% | inhibition of growth at 2.5 µM [3]: > 50%; growth inhibition (GI) [4]: inactive; inhibition [5]: inactive; inhibition [6]: > 99%; growth inhibition (GI) [7]: Active; IC50 [8]: 60 nM; Activity [9]: Dose-dependent effect; inhibition [10]: inactive; growth inhibition (GI) [11]: Active; inhibition [1]: inactive; growth inhibition (GI) [12]: Active; growth inhibition (GI) [13]: Active; inhibition of growth at 2.5 µM [14]: > 50%; Activity [15]: Dose-dependent effect; inhibition [16]: inactive; growth inhibition (GI) [17]: Active; Activity [18]: tde; growth inhibition (GI) [19]: inactive; growth inhibition (GI) [20]: inactive
18 | O=C(/C=C(\O)c1ccc(F)cc1)C(=O)/C=C(\O)c1ccc(F)cc1 | 36% | –
19 | O=C(Nc1ccc(Cc2ccc(NC(=O)Nc3cccc(C4=NCCN4)c3)cc2)cc1)Nc1cccc(C2=NCCN2)c1 | 13% | –

Row | SMILES | inhibition of growth at 25 µM [2] | further results
20 | O=C1C=Cc2ccccc2/C1=C/N/N=C(\C(=O)c1ccccc1)c1ccccc1 | 27% | –
21 | NC(=O)c1cc(NC(=O)c2ccc(C(=O)Nc3cc(C(N)=O)cc(C4=NCCN4)c3)cc2)cc(C2=NCCN2)c1 | 10% | –
22 | O=C(CC(=O)CC(=O)c1ccccc1)CC(=O)c1ccccc1 | 67% | –
23 | O=C1C=Cc2ccccc2/C1=C/NNS(=O)(=O)c1cc(Cl)c(Cl)cc1Cl | 51% | –
24 | CCCCCCCNC1=C(OCC)C(=O)c2ccccc2C1=O | 24% | –
25 | O=C(Nc1ccc(Oc2ccc(NC(=O)Nc3ccc(-c4ccccc4)cc3)cc2)cc1)Nc1ccc(-c2ccccc2)cc1 | 13% | –
26 | O=C1C=C(NCCCC2CCCN3CCCCC23)C(=O)c2ccccc21 (stereo unspecified) | 27% | –
27 | O=C(c1cccc([N+](=O)[O-])c1)c1c(O)oc2ccccc2c1=O | 40% | –
28 | O=C(NCCNCCO)c1cccc(Nc2cc(O)c(O)c3ccccc23)c1 | 42% | –
29 | O/N=C(\c1ccccc1)c1ccc[n+](CCc2ccccc2)c1 | 38% | –
30 | O=C(Nc1ccccc1)Nc1ccc2ccccc2c1 | 38% | –
31 | Cc1cc(Cl)ccc1Nc1sc(C(=O)c2cc3cc(Cl)ccc3o2)c(N)c1C#N | 55% | –
32 | CC1=CN=C(NCCCCNC2=NC=C(C)/C(=C3/C=CC=CC3=O)N2)N/C1=C1/C=CC=CC1=O | 16% | –
33 | Nc1ccc(C(=O)Nc2ccc3cc(S(=O)(=O)O)cc(O)c3c2)cc1 | 39% | –
34 | CC(=O)c1cc(Cl)ccc1OCC(O)CNc1ccccc1C(=O)c1ccccc1 (stereo unspecified) | 41% | –
35 | CC(=O)c1c(O)cc(O)cc1-c1cc(=O)c2c(O)ccc(C(C)=O)c2o1 | 42% | –
36 | OC1C=C(c2ccccc2)C(c2ccccc2)C(c2ccccc2)C1 (stereo unspecified) | 27% | –
37 | O=C(Nc1cc(Cl)ccc1Cl)Nc1ccc(Cl)cc1C(=O)c1ccccc1 | 24% | –
